“And” between values parts separate entries of the source, which are not always exact repeats. Equal values may be shown once.
How the values were obtained:
Fibroblast = assay: Multiplex assay against human fibroblast; format: toxicity, cell-based; details: number of replicates 2
How it was run: (§1)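 Tubulin, mitochondrial-mass and membrane-permeability phenotypes are per cents of healthy-nucleus cells. Cells were gated by CellPathfinder machine learning into Hoechst high-intensity objects or normal cells, normal cells into healthy, pyknosed or fragmented nuclei, and pyknosed cells into mitotic or apoptotic. Before that, live cells stained at seeding with Hoechst33342, BioTracker Green Microtubule Cytoskeleton Dye, MitoTracker Red and Annexin V Alexa Fluor 680 were imaged on a CQ1 microscope at 37°C and 5% CO2 after compound addition.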

HEK-293T = assay: Multiplex assay against HEK293T; format: toxicity, cell-based; details: human, number of replicates 2; how it was run: as §1
[1] = 12 h, 1 µM, compound concentration 1 uM
[2] = 12 h, 10 µM, compound concentration 10 uM
[3] = 24 h, 1 µM, compound concentration 1 uM
[4] = 24 h, 10 µM, compound concentration 10 uM
[5] = 48 h, 1 µM, compound concentration 1 uM
[6] = 48 h, 10 µM, compound concentration 10 uM

## Cn1cc(-c2ccc(-c3cncc(Cl)c3N3CCC4(CCNC4=O)CC3)cc2)cn1
Fibroblast; [1]
  Population Apoptotic (%): 34% and 44%
  Population Fragmented Nuclei (%): 3% and 11%
  Population Healthy Nuclei (%): 66% and 70%
  Population Hoechst High Intensity Objects (%): 0%
  Population Membrane Permeable-Phenotype (%): 9% and 5%
  Population Mitochondria Different-Phenotype (%): 0% and 2%
  Population Mitotic Cells (%): 66% and 55%
  Population Normal (%): 100%
  Population Pyknosed Nuclei (%): 30% and 18%
  Population Tubulin-Different-Phenotype (%): 22% and 16%
  Total Cell Count: 162 and 230
Fibroblast; [2]
  Population Apoptotic (%): 25% and 39%
  Population Fragmented Nuclei (%): 14% and 11%
  Population Healthy Nuclei (%): 67% and 71%
  Population Hoechst High Intensity Objects (%): 0%
  Population Membrane Permeable-Phenotype (%): 18% and 13%
  Population Mitochondria Different-Phenotype (%): 3% and 4%
  Population Mitotic Cells (%): 74% and 60%
  Population Normal (%): 100%
  Population Pyknosed Nuclei (%): 17% and 16%
  Population Tubulin-Different-Phenotype (%): 84% and 65%
  Total Cell Count: 196 and 203
Fibroblast; [3]
  Population Apoptotic (%): 45% and 50%
  Population Fragmented Nuclei (%): 7% and 13%
  Population Healthy Nuclei (%): 38% and 57%
  Population Hoechst High Intensity Objects (%): 0%
  Population Membrane Permeable-Phenotype (%): 21% and 8%
  Population Mitochondria Different-Phenotype (%): 3% and 2%
  Population Mitotic Cells (%): 54% and 49%
  Population Normal (%): 99%
  Population Pyknosed Nuclei (%): 53% and 28%
  Population Tubulin-Different-Phenotype (%): 41% and 21%
  Total Cell Count: 157 and 229
Fibroblast; [4]
  Population Apoptotic (%): 44% and 56%
  Population Fragmented Nuclei (%): 24% and 22%
  Population Healthy Nuclei (%): 62% and 64%
  Population Hoechst High Intensity Objects (%): 0%
  Population Membrane Permeable-Phenotype (%): 15% and 7%
  Population Mitochondria Different-Phenotype (%): 8% and 7%
  Population Mitotic Cells (%): 55% and 43%
  Population Normal (%): 99% and 100%
  Population Pyknosed Nuclei (%): 13% and 12%
  Population Tubulin-Different-Phenotype (%): 82% and 73%
  Total Cell Count: 204 and 232
Fibroblast; [5]
  Population Apoptotic (%): 69% and 58%
  Population Fragmented Nuclei (%): 8% and 20%
  Population Healthy Nuclei (%): 50% and 57%
  Population Hoechst High Intensity Objects (%): 0% and 1%
  Population Mitochondria Different-Phenotype (%): 1% and 2%
  Population Mitotic Cells (%): 30% and 41%
  Population Normal (%): 99% and 98%
  Population Pyknosed Nuclei (%): 40% and 22%
  Population Tubulin-Different-Phenotype (%): 47% and 22%
  Total Cell Count: 154 and 211
Fibroblast; [6]
  Population Apoptotic (%): 66% and 69%
  Population Fragmented Nuclei (%): 19% and 22%
  Population Healthy Nuclei (%): 67% and 66%
  Population Hoechst High Intensity Objects (%): 0%
  Population Membrane Permeable-Phenotype (%): 9% and 2%
  Population Mitochondria Different-Phenotype (%): 11%
  Population Mitotic Cells (%): 33% and 30%
  Population Normal (%): 99%
  Population Pyknosed Nuclei (%): 12% and 10%
  Population Tubulin-Different-Phenotype (%): 66% and 68%
  Total Cell Count: 210 and 211
HEK-293T; [1]
  Population Apoptotic (%): 62% and 39%
  Population Fragmented Nuclei (%): 2% and 4%
  Population Healthy Nuclei (%): 90% and 84%
  Population Hoechst High Intensity Objects (%): 6% and 5%
  Population Membrane Permeable-Phenotype (%): 5% and 4%
  Population Mitochondria Different-Phenotype (%): 14% and 18%
  Population Mitotic Cells (%): 37% and 60%
  Population Normal (%): 93% and 94%
  Population Pyknosed Nuclei (%): 6% and 11%
  Population Tubulin-Different-Phenotype (%): 58% and 67%
  Total Cell Count: 574 and 615
HEK-293T; [2]
  Population Apoptotic (%): 41% and 49%
  Population Fragmented Nuclei (%): 2% and 3%
  Population Healthy Nuclei (%): 87% and 86%
  Population Hoechst High Intensity Objects (%): 7%
  Population Membrane Permeable-Phenotype (%): 5% and 6%
  Population Mitochondria Different-Phenotype (%): 40% and 35%
  Population Mitotic Cells (%): 58% and 50%
  Population Normal (%): 92%
  Population Pyknosed Nuclei (%): 10%
  Population Tubulin-Different-Phenotype (%): 98% and 95%
  Total Cell Count: 600 and 554
HEK-293T; [3]
  Population Apoptotic (%): 36% and 51%
  Population Fragmented Nuclei (%): 6% and 9%
  Population Healthy Nuclei (%): 86% and 85%
  Population Hoechst High Intensity Objects (%): 9% and 10%
